# Assay outcomes: PubChem BioAssay, Johns Hopkins Ion Channel Center
# A selection: hits, their analogues and other compounds. The true share with any hit is near 4.1%.
# RGS4 act – RGS4 potentiation or activation; HEK293 M3R/inducible RGS4, carbachol calcium flux Fluo4; stronger effect = lower value; B-score at 10 µM; 0.92% of 310,000 active; AID 463111;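 active = B-score of the integrated calcium signal more than 4 SD below the library mean, with starting fluorescence not abnormally high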;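 note: negative B-score means reduced calcium response which marks RGS4 activation or potentiation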
#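 Material: Inducible-RGS4 HEK293 cells carrying M3 receptor; also added: carbachol at ECmax as muscarinic agonist stimulus; incubation: compound preincubation 20 min at room temperature before agonist; signal: Fluo4-AM (2 µM) calcium-flux fluorescence, kinetic read; measure: integrated calcium ratio converted to B score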
# MrgX1 PAM – human MrgX1 positive allosteric modulation, primary screen. 0.63% of 310,000 active. MrgX1-HEK293, Fluo-4 calcium flux, FDSS; stronger effect = higher value. B-score at 10 µM;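 active = plate-corrected calcium response at least 3 library SD above typical, normal starting fluorescence, not activating the receptor alone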;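 note: compound read alongside a low EC10 to EC30 dose of BAM8-22 agonist; peak minus trough fluorescence over baseline measured at the second addition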
# Target sequence (Q96LB2 whole entry, looked up): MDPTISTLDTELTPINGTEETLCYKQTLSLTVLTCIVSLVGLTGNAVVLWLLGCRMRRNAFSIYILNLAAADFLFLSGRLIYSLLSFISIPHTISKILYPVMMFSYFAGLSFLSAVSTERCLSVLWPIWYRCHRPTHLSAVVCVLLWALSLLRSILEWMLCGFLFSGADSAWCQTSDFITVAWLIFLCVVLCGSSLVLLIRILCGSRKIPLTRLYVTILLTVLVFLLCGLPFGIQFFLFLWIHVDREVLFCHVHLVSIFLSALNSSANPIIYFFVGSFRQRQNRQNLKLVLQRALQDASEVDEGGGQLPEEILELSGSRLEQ
# Kir21 inh – blocks the mouse Kir2.1 inward-rectifier potassium channel | AID 1672 | B-score at 10 µM | HEK293-Kir2.1, FluxOR thallium flux fluorescence; stronger effect = lower value | 0.85% of 310,000 active;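 active = fluorescence ratio B-score at or below minus 3 SD of library scores, with starting-brightness B-score within 2 SD, cut at about -4.2 in these data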;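 note: channel flux triggered by added potassium and thallium sulfate stimulus; B-score of peak minus minimum fluorescence over baseline after thallium stimulus; more negative B-score means stronger Kir2.1 block with less thallium influx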
# MrgX1 antag – blocks BAM8-22 activation of human MrgX1 receptor; Q96LB2; MRGX1-HEK293 calcium flux, Fluo-4, BAM8-22 antagonism; stronger effect = lower value; B-score at 10 µM; 1.3% of 310,000 active; AID 588676;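 active = calcium-response B-score plate-corrected more than 3 library SD below zero, starting fluorescence within 5 deviations, no agonist response on first addition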;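 note: peak minus trough fluorescence over baseline after final BAM8-22 challenge near maximal dose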
# RGS4 inh – inhibitors of human RGS4; P49798; HEK293 M3R/RGS4 inducible, Fluo-4 calcium flux; stronger effect = higher value; triggered by carbachol at its EC20; B-score at 10 µM; 0.45% of 310,000 active; AID 463165;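 active = B-score, a plate-corrected calcium signal, over three deviations above library mean, with baseline fluorescence within five deviations of library mean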;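 note: RGS4 expression induced by doxycycline in cells with stable M3 receptor; B-score is computed from the integrated fluorescence ratio over baseline after carbachol; higher B-score means a larger calcium signal and so more RGS4 inhibition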
# Target sequence (P49798 whole entry, looked up): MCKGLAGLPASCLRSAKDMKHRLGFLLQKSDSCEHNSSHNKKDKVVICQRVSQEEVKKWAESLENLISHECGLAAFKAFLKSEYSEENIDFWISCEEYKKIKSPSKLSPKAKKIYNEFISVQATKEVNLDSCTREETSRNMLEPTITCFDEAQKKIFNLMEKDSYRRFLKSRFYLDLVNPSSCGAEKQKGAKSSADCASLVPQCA
# MrgX1 ag – activates human MrgX1 receptor signaling; MrgX1-HEK293 cells, Fluo-4 calcium fluorescence, agonist mode; stronger effect = higher value; Q96LB2; B-score at 10 µM; 0.44% of 310,000 active;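 active = calcium response B-score plate-corrected fluorescence ratio at least 3 library SD, with starting fluorescence B-score inside 5 SD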
#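 Material: HEK293 cells stably expressing human MrgX1 receptor | Quantity: 15,000 cells per well | Times: Cells plated overnight, dye loaded 0.5 h 37 °C, 0.5 h room temperature | Measured by: Kinetic Fluo-4 NW fluorescence of intracellular calcium | Control set: Positive and negative controls per plate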
# * hit, by the source's call; i = inactive; · = no result shown.
SMILES,RGS4 act,MrgX1 PAM,Kir21 inh,MrgX1 antag,RGS4 inh,MrgX1 ag
C#CCOCCOCCOCCNc1nc(N2CCN(C(=O)CCCCCCCCCCNC(=O)[C@H]([C@@H](C)CC)n3cc(CCCCN=C(N)N)nn3)CC2)nc(N2CCN(C(=O)CCCCCCCCCCNC(=O)[C@H]([C@@H](C)CC)n3cc(CCCCN=C(N)N)nn3)CC2)n1,·,i,·,i,·,38*
CCOc1ccc(C2=C/C(=C/c3cccnc3)C(=O)O2)cc1,i,28*,-0.47,i,i,i
O=C(NC(Nc1ccc(F)cc1)(C(F)(F)F)C(F)(F)F)c1cccnc1,i,i,0.9,i,i,i
Cc1ccc(-c2c[n+](CC(=O)N3c4ccccc4Sc4ccccc43)c3n2CCC3)cc1,-8.9*,i,-1,i,i,i
COc1ccccc1OCCSc1ncnc2nc[nH]c12,i,i,-0.02,i,i,i
Cc1ccc(/C=N/Nc2ccc(F)cc2)s1,i,i,2.5,i,i,i
CC(C)C(NS(=O)(=O)c1ccc2c(c1)OCCCO2)C(=O)O (centres undefined),i,i,-0.45,i,i,i
O=C(NCc1ccco1)c1ccc(C(=O)NCc2ccco2)s1,i,i,0,i,i,i
Cn1c(=O)[nH]c(=O)c2c1nc(CN1CCOCC1)n2Cc1ccc(F)cc1,·,i,·,i,·,i
Clc1cccc(Cl)c1/C=C/c1nc2ccccc2[nH]1,i,7.7*,-0.48,i,i,i
Cc1cc(C(=O)NC2CCCCC2)c2cc(F)ccc2n1,i,i,1.3,i,i,i
CCOC(=O)C1=NN(C(=O)c2ccc(C)cc2)C(O)(c2ccc(Cl)cc2)C1 (centres undefined),-9.3*,i,0.42,i,i,54*
O=C(O)c1ccc(S(=O)(=O)N2CCCc3ccccc32)cc1,i,i,0.05,i,i,i
CC(=O)NC1CCC(C(=O)O)(c2ccccc2)C1 (centres undefined),i,i,0.49,i,i,i
Cn1c(=O)c2c(nc(NN=C3CCCCC3)n2C)n(C)c1=O,i,i,-0.03,i,i,i
O=C(CCN1CCCCCC1)c1ccccc1,·,i,·,i,·,31*
COc1ccc(-c2noc(CCC(=O)N3CCC(C)CC3)n2)cc1,i,i,0.91,i,i,i
COc1ccc(/C=C2\CCC(C3CCCC3)C2=O)cc1Cn1cccn1 (centres undefined),i,i,-0.11,i,i,i
CC(=O)c1cn(-c2ccc(Cl)cc2)c(=O)n(Cc2ccc(F)cc2)c1=O,i,i,0.98,-7.9*,i,i
Cn1c(=N)n(CC(O)c2cccc3ccccc23)c2ccccc21 (centres undefined),i,i,-4.4*,i,i,i
COc1ccccc1CNC(=O)Cc1c[nH]c2ccccc12,i,i,-1.5,i,i,i
O=C(Cc1c[nH]c2ccccc12)NCc1ccc(Cl)cc1Cl,i,i,-4.2*,i,i,i
COc1ccc(CSC(=N)N)cc1[N+](=O)[O-],i,i,0.42,i,i,39*
CCOC(=O)c1ccccc1NC(=O)COC(=O)CSCC(=O)Nc1cc(C)on1,i,i,-1.8,i,i,i
COc1ccccc1N1CCN(c2ncnc3nc[nH]c23)CC1,i,i,0.39,i,i,i
SMILES,RGS4 act,MrgX1 PAM,Kir21 inh,MrgX1 antag,RGS4 inh,MrgX1 ag
CC(C)(C)C(=O)O/N=C(\N)c1c(Cl)cccc1Cl,-9.1*,i,2.2,i,i,i
CC1c2ccsc2CCN1S(=O)(=O)c1ccccc1 (centres undefined),i,i,-6.8*,i,i,i
O=C(NCc1ccc(Cl)cc1)c1nccnc1CO,i,i,-0.59,i,i,i
CC1=NN(C(C#N)c2ccc(F)cc2)C(C)(C)C1 (centres undefined),i,i,-2,i,i,i
COc1cc(/C=C(/C#N)C(=O)Nc2ccc(C)cc2)ccc1Oc1nc(Cl)ncc1F,i,i,0.05,i,i,i
CCCn1c(=N)n(CC(O)c2ccc(C)cc2)c2ccccc21 (centres undefined),i,i,-6*,i,i,i
O=C(NCc1cccnc1)C(C(=O)c1ccc(F)cc1)n1ccccc1=O (centres undefined),i,i,-0.9,i,i,i
CCCCc1cc(=O)oc2cc(O)cc(O)c12,i,i,-2,i,i,33*
N#Cc1nccnc1S(=O)(=O)c1cccs1,-7.8*,i,-2.4,i,i,i
O=C(NCc1n[nH]c(=S)n1-c1ccc(Br)cc1)c1ccc(S(=O)(=O)N2CCCC2)cc1,i,i,-0.63,i,i,i
COc1ccccc1Nc1nc(NCC2CCCO2)c2ccccc2n1 (centres undefined),i,i,-12*,i,i,i
Cc1cccc(-n2cc(-c3ccc([N+](=O)[O-])cc3)[nH]c2=S)c1,i,i,1.7,i,i,i
CCCCOc1ccc(/C=N/NC(=O)c2csc(C)c2C)cc1,-8.6*,i,0.83,i,i,i
Cc1ccc(-n2nc3c(=O)n(C(C)C(=O)NCCCc4ccccc4)nc(C)c3c2C)cc1 (centres undefined),i,i,-1.5,-4.5*,i,i
COc1ccc2nc(NCc3ccccc3)[nH]c2c1,i,i,-5.3*,i,i,i
O=C(COC(=O)c1n[nH]c2ccccc12)NC(=O)NCc1ccco1,i,i,0.1,i,i,i
c1ccc(CCNc2ccnc3cc4ccccc4cc23)cc1,i,·,-7.2*,·,i,·
CCOC(=O)c1c(NC(=S)Nc2ccccc2)sc2c1CCN(CCc1ccccc1)C2,·,i,·,-5*,·,i
Cc1sc2nc(CSC(C)C(=O)N(C)CC(=O)Nc3ccccc3C(F)(F)F)[nH]c(=O)c2c1C (centres undefined),-7.1*,i,1,i,i,i
O=C(CCN1CCc2ccccc21)c1ccc2c(c1)OCCO2,i,i,0.86,i,i,i
Cc1cc(N2CCCCC2)n2ncc(-c3ccc(Cl)cc3)c2n1,i,i,0.6,i,i,i
COc1ccc(Cc2nc3ccc(C(=O)NC(C)Cc4ncccc4C)cc3o2)cc1OC (centres undefined),-7*,i,-0.86,i,i,i
CCS(=O)(=O)C1=NSC2=NC(=O)/C(=C\c3ccc(OS(=O)(=O)c4ccccc4)c(OC)c3)C(=N)N21,i,33*,0.81,i,i,i
COc1ccc(Cl)cc1NC(=O)CN(C)C(=O)c1cc(-c2ccncc2)nc2ccccc12,i,i,-0.25,i,i,i
Cc1ccc(OCCN2CCN(c3ncnc4sc(C)c(C)c34)CC2)cc1,i,i,-2.8,i,i,i
CCOC(=O)Cc1csc(Nc2ccc(Cl)cc2)n1,i,i,-0.11,i,i,i
